Reference: article PMC8628544 (Developmental cell, 2021)
Where two headings read alike, the source gives them in different places.

Assays:
NR2F2 [1] = details: at high concentrations; ref Kruse et al., 2008; cited from earlier work
NR2F1 LBD = molecular target: T1, NR2F1 LBD (Mus musculus, UniProt Q60632); assay: Metabolite pull-down / displacement with FLAG-tagged LBD and LC-MS; type: binding; details: 500 nM retinoic acid in medium
T1 sequence (Q60632 183-422): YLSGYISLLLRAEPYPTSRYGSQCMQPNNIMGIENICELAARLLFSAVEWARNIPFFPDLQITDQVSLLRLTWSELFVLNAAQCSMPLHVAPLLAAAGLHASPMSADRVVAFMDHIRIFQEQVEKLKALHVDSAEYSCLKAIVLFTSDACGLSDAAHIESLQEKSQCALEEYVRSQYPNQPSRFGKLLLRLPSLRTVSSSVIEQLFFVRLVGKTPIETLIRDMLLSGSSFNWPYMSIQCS

NR2F1/2 = details: read-out: Kd for NR2F1/2; ref Kruse et al., 2008; cited from earlier work
RARA LBD = molecular target: T2, RARA LBD (Homo sapiens, UniProt P10276); assay: Metabolite pull-down with FLAG-tagged control LBD and LC-MS; type: binding; details: C18+ mode; 500 nM all-trans-retinoic acid in medium; p-value 0.01
T2 sequence (P10276 183-417 limits assumed): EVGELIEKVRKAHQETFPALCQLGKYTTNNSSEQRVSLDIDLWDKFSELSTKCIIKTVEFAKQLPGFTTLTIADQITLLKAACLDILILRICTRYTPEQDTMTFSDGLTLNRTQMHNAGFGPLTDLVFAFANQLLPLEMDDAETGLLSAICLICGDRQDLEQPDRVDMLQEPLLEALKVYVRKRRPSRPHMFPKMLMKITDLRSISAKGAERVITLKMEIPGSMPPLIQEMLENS

mouse LECs = type: cell-based
In short: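 LECs were isolated from collagenase D/dispase-digested mouse lymph nodes and grown overnight in semi-synthetic medium (DMEM, Hepes, 1% BSA, ITS-A, 1% FBS) with 1 µM sphingolipid-precursor-BSA. Deletion was induced with 0.5–1 µM 4-OH-TMX. Test compound-BSA (50–100 nM) or vehicle was added, with media renewed daily. At 24 h, cells were fixed and immunostained for NR2F2, Prox1 and […], then imaged by confocal microscopy.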

[2] = test system: human ESC-derived cardiomyocytes; assay: Cardiomyocyte differentiation of hESCs; type: cell-based; details: for gene expression in DKO cultures / fraction of TNNT2+ cells in DKO cultures: NR2F1/2 DKO
[3] = test system: E10.5 embryo cultures of Sptlc2^f/f Cdh5^CreERT2 mice; assay: Rescue experiments using ex-vivo embryo culture; set-up: species or system mouse; details: 25 nM 1-deoxySO-BSA; 24 hours; 4-OH-TMX
In short: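 Embryos were cultured in DMEM-F12 with 15% KSR, N2, Glutamax and Pen-Strep. Medium held 1 µM 4-OH-TMX, 5 µM sphingolipid-precursor-BSA and 25 nM test compound-BSA; controls received vehicle-BSA instead. Culture ran in O2-flushed sealed 50 mL tubes on a roller at 37°C, 5% CO2, for 24 h.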

HEK-293FT cells = assay: Cell viability of HEK-293FT cells; type: cell-based, human; details: 1 µM
NR2F2 [4] = assay: NR2F2 reporter activity in HEK-293FT cells; type: cell-based; details: 1 µM
In short: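 HEK-293FT cells plated at 5 x 10^4 per well the day before, then PEI-transfected in antibiotic-free DMEM with 1% FBS. Each well received reporter plasmid, NHR plasmid and a Renilla normalisation plasmid. 24 h after transfection, test compound-BSA complexes diluted in 1% FBS medium were added. Dual luciferase read-out.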

[5] = molecular target: NR2F1(LBD)-GAL4(DBD) fusion protein (Mus musculus, UniProt Q60632); assay: NR2F1; type: cell-based; details: Figure S1C
[6] = molecular target: fluorescein-labeled SRC2-2 peptide; assay: fluorescence polarisation
[7] = molecular target: fluorescein-labeled SRC2-2 peptide; assay: fluorescence polarisation; remark: listed apart in the source
[8] = molecular target: fluorescein-labeled SRC2-2 peptide; assay: fluorescence polarisation; remark: listed apart in the source
[9] = 1 µM from day 1, WT, day 6, bulk RNA-seq

NR2F1(LBD)-GAL4(DBD) fusion protein, sequence (P04386 1-147 partner limits assumed, one chain of several): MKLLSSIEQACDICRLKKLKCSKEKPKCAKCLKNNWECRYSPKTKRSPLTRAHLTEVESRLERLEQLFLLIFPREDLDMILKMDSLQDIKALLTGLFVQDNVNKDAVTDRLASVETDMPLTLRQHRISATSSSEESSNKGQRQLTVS

CC1=C(/C=C/C(C)=C/C=C/C(C)=C/C(=O)O)C(C)(C)CCC1 [retinoic acid, all-trans retinoic acid]
agonist activity on NR2F2 (NR2F2 [1]): weak agonist
metabolites with exact masses detected in the NR2F1 samples (NR2F1 LBD): no such metabolites were detected
Kd (NR2F1/2): 26000 nM
enrichment in RARA but not NR2F1 samples (RARA LBD): 14.76 fold

CCC/C=C\CCCCCCCCCC[C@@H](O)[C@H](C)N [1-deoxySO-14Z, 1-deoxysphingosine (14Z)]
number of viable cells in Sptlc2 deleted cultures (mouse LECs; 4OH-TMX, medium with D-erythroSO, Figure S3C): restored
other lymphatic endothelial markers (LYVE1 and NR2F2) (mouse LECs; within 24 hours after 4OH-TMX): no effects were observed
PROX1 levels in LECs (mouse LECs; within 24 hours after 4OH-TMX, versus vehicle): partially restored
gene expression in DKO cultures [2]: minimally affected
fraction of TNNT2+ cells in DKO cultures ([2]; 1.5 µM from day 3): did not increase
cardiac development in embryo cultures [3]: partially rescued

CCCCCCC(=O)CCCCCC/C=C/C[C@@H](O)[C@H](O)[C@@](N)(CO)C(=O)O [myriocin]
cell viability (HEK-293FT cells): without loss of cell viability
NR2F2 reporter activity (NR2F2 [4]): partially suppress
number of downregulated genes versus vehicle [2, 9]: 850
number of upregulated genes versus vehicle [2, 9]: 1121

COc1ccc(O)c2ccccc12 [4-methoxy-1-naphthol]
activity of the NR2F1(LBD)-GAL4(DBD) fusion protein [5]: inhibited

CCCCCCCCCCCCC/C=C/[C@@H](O)[C@H](C)N [1-deoxysphingosine]
fraction of TNNT2+ cells in WT cultures ([2]; WT, 1.5 µM from day 3, FACS day 9): increased
number of genes decreased by >2-fold versus vehicle ([2]; WT, day 9): 464
number of genes increased by >2-fold versus vehicle ([2]; WT, day 9): 265

CCCCCCCCCCCCC/C=C/[C@@H](O)[C@@H](N)CO [D-erythroSO, D-erythro-sphingosine]
gene expression in DKO cultures [2]: minimally affected
fraction of TNNT2+ cells in DKO cultures ([2]; 1.5 µM from day 3): did not increase

NR2F1/2-LBD
Kd [6]: > 300 nM
Kd [7]: 68 nM
Kd [8]: > 300 nM
